# Measurements as given in ChEMBL document CHEMBL4376840, “Application of Fluorine- and Nitrogen-Walk Approaches: Defining the Structural and Functional Diversity of 2-Phenylindole Class of Cannabinoid 1 Receptor Positive Allosteric Modulators” (J Med Chem, 2020).
# Activity calls are given as the source filed them. The rule behind the calls is not given here.
# Key:
# Cannabinoid receptor 1 [1] = target: T1, Cannabinoid receptor 1 (Homo sapiens, UniProt P21554); assay: Agonist activity at human CB1 receptor expressed in CHO cell membranes assessed as increase in G-protein coupling by measuring [35S]GTPgammaS binding after 90 mins in presence of [35S]GTPgammaS by liquid scintillation analysis relative to control; type: functional
# Procedure, shortened: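 [35S]GTPγS binding to G protein in membranes from CHO cells stably expressing human CB1R, with test compound given alone. Data fit to a variable-slope 4-parameter nonlinear regression. n = 4–6 independent experiments in duplicate.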
# Cannabinoid receptor 1 [2] = target: T1, Cannabinoid receptor 1; assay: Positive allosteric modulatory activity at human CB1R expressed in CHO-K1 cells assessed as increase in CP55940-induced inhibition of forskolin-induced cAMP accumulation by measuring cAMP accumulation at minimal level at higher concentration after 90 mins in presence of 100 nM CP55940 by hit-hunter cAMP assay relative to forskolin; type: functional, cell-based
# Procedure, shortened: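 Uses the HitHunter CHO-K1 hCB1R cAMP set-up above. […] Data normalized to % forskolin, 4-parameter fit. n ≥ 6, triplicate.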
# [3] = target: Cannabinoid receptor 1 (Rattus norvegicus) (UniProt P20272); assay: Positive allosteric modulatory activity at N-terminal GFP-tagged rat CB1R receptor expressed in HEK293 cells assessed as downward shift in CP55940 dependent concentration response curve for inhibition of forskolin-induced cAMP accumulation after 30 mins by TR-FRET assay; type: functional, cell-based
# Cannabinoid receptor 1 [4] = target: T1, Cannabinoid receptor 1; assay: Allosteric agonist activity at human CB1R expressed in CHO-K1 cells assessed as increase in beta arrestin2 recruitment after 90 mins by pathhunter beta-arrestin assay relative to CP55940; type: cell-based
# Procedure, shortened: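 PathHunter CHO-K1 hCB1R cells (20,000/well) were held overnight in Opti-MEM with 1% FBS. Compound alone (0.10 nM – 10 μM) was given at 37°C for 90 min, then detection solution for 60 min at room temperature and chemiluminescence was read.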
# Cannabinoid receptor 1 [5] = target: T1, Cannabinoid receptor 1; assay: Positive allosteric modulatory activity at human CB1R expressed in CHO-K1 cells assessed as increase in CP55940-induced beta-arrestin2 recruitment after 90 mins in presence of CP55940 at EC20 concentration by pathhunter beta-arrestin assay relative to control; type: cell-based
# Procedure, shortened: (§1)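 Read-out was chemiluminescent β-arrestin2 recruitment, fit with a 4-parameter regression. n = 1–3 independent experiments in duplicate.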
# Cannabinoid receptor 1 [6] = target: T1, Cannabinoid receptor 1; assay: Positive allosteric modulatory activity at human CB1R expressed in CHO-K1 cells assessed as maximal increase in CP55940-induced beta arrestin2 recruitment after 90 mins in presence of 100 nM CP55940 by pathhunter beta-arrestin assay relative to CP55940; type: cell-based
# Cannabinoid receptor 1 [7] = target: T1, Cannabinoid receptor 1; assay: Allosteric agonist activity at human CB1R expressed in CHO-K1 cells assessed as inhibition of forskolin-induced cAMP accumulation by measuring cAMP accumulation at minimal level at higher concentrations after 90 mins by hit-hunter cAMP assay relative to forskolin; type: functional, cell-based
# Procedure, shortened: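 HitHunter CHO-K1 hCB1R cells (20,000/well) were held overnight in Opti-MEM with 1% FBS. They were then co-treated at 37°C with 10 μM forskolin plus compound alone (0.10 nM – 10 μM) for 90 min. Chemiluminescent cAMP detection followed (two 60-min room-temperature steps). Data as % forskolin, variable-slope 4-parameter fit; Emin is the lower plateau. n ≥ 6, triplicate.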
# [8] = target: Cannabinoid receptor 1 (Rattus norvegicus) (UniProt P20272); assay: Positive allosteric modulatory activity at N-terminal GFP-tagged rat CB1R receptor expressed in HEK293 cells assessed as leftward shift in CP55940 dependent concentration response curve for inhibition of forskolin-induced cAMP accumulation after 30 mins by TR-FRET assay; type: functional, cell-based
# [9] = target: Cannabinoid receptor 1 (Rattus norvegicus) (UniProt P20272); assay: Allosteric agonist activity at N-terminal GFP-tagged rat CB1R expressed in HEK293 cells assessed as inhibition of forskolin-induced cAMP production by measuring cAMP accumulation at minimal level at higher concentrations after 30 min by TR-FRET assay relative to forskolin; type: functional, cell-based
# Procedure, shortened: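 HEK293 cells stably expressing N-terminal GFP-tagged rat CB1R were trypsin-EDTA dissociated and resuspended in HBSS with 0.1% BSA and 0.5mM IBMX at 500 cells/well. Cells got 5μM forskolin plus compound (1 pM – 10 μM) alone for 30 min. 4-parameter fit; Emin is the lower plateau. n ≥ 3, triplicate.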
# [10] = rat, microsomes, 1 µM
# [11] = Toxicity in C57BL/6 mouse assessed as effect on hypothermia at 0.1 to 10 mg/kg, ip after 15 mins by thermometric method; type: organism-based; details: in vivo
# Procedure, shortened: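 Male C57BL/6 mice were given 0.1 – 10 mg/kg compound or vehicle (1:1:18 ethanol:cremaphor:saline). Body temperature was measured at 15 min and expressed relative to vehicle (100%). n = 5–6.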
# Mus musculus [12] = assay: Reduction of intraocular pressure in ocular hypertensive NEE mouse harboring Sh3pxd2b deletion mutant at 0.2% administered topically to eye after 6 hrs by tonometry; type: functional
# Procedure, shortened: (§2)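 Ocular hypertensive NEE mice (1 bp deletion in Sh3pxd2b) received topical 0.2% compound alone. IOP change from baseline (time 0) was measured at 1, 6 and 12 h; paired t-tests.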
# [13] = Toxicity in C57BL/6 mouse assessed as catalepsy at 0.1 to 10 mg/kg, ip after 5 mins by bar holding assay; type: organism-based; details: in vivo
# Procedure, shortened: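 Male C57BL/6 mice were given 0.1 – 10 mg/kg compound or vehicle (1:1:18 ethanol:cremaphor:saline). Catalepsy was assessed at 5 min as % MPE with a 60 sec maximum. n = 5–6.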
# Mus musculus [14] = assay: Potentiation of […] WIN55212-2-induced reduction in intraocular pressure in ocular normotensive C57BL/6J mouse assessed as change in IOP at 0.2% administered topically to eye measured after 12 hrs by tonometry; type: functional
# [15] = human, microsomes, 1 µM
# [16] = Half life in rat liver microsomes at 1 uM up to 45 mins in presence of NADPH by LC-MS/MS analysis
# [17] = Half life in human liver microsomes at 1 uM up to 45 mins in presence of NADPH by LC-MS/MS analysis
# [18] = target: Cannabinoid receptor 1 (Mus musculus) (UniProt P47746); assay: Positive allosteric modulation activity at CB1 receptor in C57BL/6 mouse hippocampal neurons assessed as increase in depolarization-induced suppression of excitation at 1 uM at -70 mV holding potential by whole cell patch clamp assay
# Mus musculus [19] = assay: Potentiation of […] WIN55212-2-induced reduction in intraocular pressure in ocular normotensive C57BL/6J mouse assessed as change in IOP at 0.2% administered topically to eye measured after 6 hrs by tonometry; type: functional
# Mus musculus [20] = assay: Antinociceptive activity in C57BL/6 mouse at 3 to 10 mg/kg, ip after 20 mins post treatment by warm water tail-flick assay; type: functional, organism-based
# [21] = buffer, pH 7.4, 2 h
# Mus musculus [22] = assay: Reduction of intraocular pressure in ocular hypertensive NEE mouse harboring Sh3pxd2b deletion mutant at 0.2% administered topically to eye after 12 hrs by tonometry; type: functional, organism-based; procedure, shortened: as §2
# Mus musculus [23] = assay: Reduction of intraocular pressure in ocular hypertensive NEE mouse harboring Sh3pxd2b deletion mutant at 0.2% administered topically to eye after 1 hr by tonometry; type: functional; procedure, shortened: as §2
# Mus musculus [24] = assay: Potentiation of […] WIN55212-2-induced reduction in intraocular pressure in ocular normotensive C57BL/6J mouse assessed as change in IOP at 0.2% administered topically to eye measured after 1 hr by tonometry; type: functional
# Cannabinoid receptor 1 [25] = target: T1, Cannabinoid receptor 1; assay: Positive allosteric modulatory activity at human CB1R expressed in CHO-K1 cells assessed as increase in CP55940-induced inhibition of forskolin-stimulated cAMP production after 30 mins in presence of CP55940 at EC20 concentration by hit-hunter cAMP assay; type: functional, cell-based
# Procedure, shortened: (§3)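 Read-out was chemiluminescent cAMP detection, fit with a variable-slope 4-parameter regression. n = 1–3 independent experiments in duplicate.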
# Cannabinoid receptor 1 [26] = target: T1, Cannabinoid receptor 1; assay: Positive allosteric modulatory activity at human CB1R expressed in CHO-K1 cells assessed as increase in CP55940-induced inhibition of forskolin-stimulated cAMP production after 30 mins in presence of CP55940 at EC20 concentration by hit-hunter cAMP assay relative to control; type: functional, cell-based; procedure, shortened: as §3
# Cannabinoid receptor 1 [27] = target: T1, Cannabinoid receptor 1; assay: Positive allosteric modulatory activity at human CB1R expressed in CHO-K1 cells assessed as increase in CP55940-induced beta-arrestin2 recruitment after 90 mins in presence of CP55940 at EC20 concentration by pathhunter beta-arrestin assay; type: cell-based; procedure, shortened: as §1
# [28] = buffer, pH 7.4, 24 h
# T1 sequence (P21554 whole entry): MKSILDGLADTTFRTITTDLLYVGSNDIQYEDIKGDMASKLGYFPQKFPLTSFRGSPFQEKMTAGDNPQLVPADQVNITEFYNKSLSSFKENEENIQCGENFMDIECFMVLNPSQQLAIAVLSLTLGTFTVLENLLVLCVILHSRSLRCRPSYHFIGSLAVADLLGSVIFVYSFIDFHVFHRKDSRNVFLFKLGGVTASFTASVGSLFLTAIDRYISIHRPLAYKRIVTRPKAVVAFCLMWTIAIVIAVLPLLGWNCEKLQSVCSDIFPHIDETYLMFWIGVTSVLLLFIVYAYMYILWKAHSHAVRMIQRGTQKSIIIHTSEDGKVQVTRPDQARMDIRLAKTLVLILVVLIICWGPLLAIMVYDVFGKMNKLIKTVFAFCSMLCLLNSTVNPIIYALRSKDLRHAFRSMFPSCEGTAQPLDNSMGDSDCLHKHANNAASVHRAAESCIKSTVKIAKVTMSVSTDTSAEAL
# Sequence of Cannabinoid receptor 1 (Rattus norvegicus) (P20272 whole entry): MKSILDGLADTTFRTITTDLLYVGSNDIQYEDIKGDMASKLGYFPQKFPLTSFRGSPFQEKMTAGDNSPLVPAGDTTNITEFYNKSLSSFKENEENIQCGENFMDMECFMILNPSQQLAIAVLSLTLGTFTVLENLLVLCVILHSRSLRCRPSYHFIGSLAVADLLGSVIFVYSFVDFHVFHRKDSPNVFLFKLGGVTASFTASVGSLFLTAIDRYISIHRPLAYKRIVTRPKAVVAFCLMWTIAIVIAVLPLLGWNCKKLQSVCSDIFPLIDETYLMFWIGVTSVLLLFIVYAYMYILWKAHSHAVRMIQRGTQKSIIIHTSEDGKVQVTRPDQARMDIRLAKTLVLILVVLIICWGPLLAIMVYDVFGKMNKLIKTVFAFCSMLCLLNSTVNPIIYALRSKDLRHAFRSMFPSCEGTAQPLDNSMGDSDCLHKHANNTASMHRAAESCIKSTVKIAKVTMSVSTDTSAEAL
# Sequence of Cannabinoid receptor 1 (Mus musculus) (P47746 whole entry): as the sequence (P20272 whole entry) above, with E95D counted along it
smiles,measurement,setting,value
O=[N+]([O-])CC(c1ccccc1)c1c(-c2ccccc2)[nH]c2ccccc12 (racemic),Emax,Cannabinoid receptor 1 [1],28%
same,Emin,Cannabinoid receptor 1 [2],21%
same,Activity,[3],Dose-dependent effect
same,Emax,Cannabinoid receptor 1 [4],27%
same,Emax,Cannabinoid receptor 1 [5],46%
same,Emax,Cannabinoid receptor 1 [6],72%
same,Emin,Cannabinoid receptor 1 [7],1.8%
same,Activity,[8],Dose-dependent effect
CCCCCCC(C)(C)c1ccc([C@@H]2C[C@H](O)CC[C@H]2CCCO)c(O)c1,Emin,[9],29%
O=[N+]([O-])CC(c1ncccc1F)c1c(-c2ccccc2)[nH]c2ccccc12 (centres undefined),CLH,[10],556 µL/min
same,Activity,[11],Non-Toxic
same,Activity,Mus musculus [12],3.6 mmHg
same,Activity,[13],Non-Toxic
same,Activity,Mus musculus [14],0.1 mmHg
same,CLH,[15],84.5 µL/min
same,t1/2,[16],4.08 min
same,t1/2,[17],27.4 min
same,Activity,[18],Active
same,Activity,Mus musculus [19],-0.6 mmHg
same,Activity,Mus musculus [20],inactive
same,Kinetic_solubility,[21],3.13 µM
same,inhibition,Mus musculus [22],inactive
same,Activity,Mus musculus [23],2.5 mmHg
same,Activity,Mus musculus [24],-0.7 mmHg
O=[N+]([O-])CC(c1ccccc1)c1c(-c2cccnc2)[nH]c2ccccc12 (centres undefined),EC50,Cannabinoid receptor 1 [25],1.1 µM
same,Emax,Cannabinoid receptor 1 [26],150%
same,EC50,Cannabinoid receptor 1 [27],> 10 µM
same,Emax,Cannabinoid receptor 1 [5],9.2%
same,Therm_solubility,[28],4.9 µM
O=[N+]([O-])CC(c1ccccc1)c1c(-c2ccccc2)[nH]c2ccncc12 (centres undefined),EC50,Cannabinoid receptor 1 [25],> 10 µM
same,Emax,Cannabinoid receptor 1 [26],4%
same,EC50,Cannabinoid receptor 1 [27],> 10 µM
same,Emax,Cannabinoid receptor 1 [5],2.8%
same,Therm_solubility,[28],23.6 µM
O=[N+]([O-])CC(c1ccccc1)c1c(-c2ccccc2)[nH]c2ncccc12 (centres undefined),EC50,Cannabinoid receptor 1 [25],1.1 µM
same,Emax,Cannabinoid receptor 1 [26],39%
same,EC50,Cannabinoid receptor 1 [27],> 10 µM
same,Emax,Cannabinoid receptor 1 [5],7%
same,Therm_solubility,[28],159 µM
